Data: ChEMBL document CHEMBL4400568, “The design of 1,4-naphthoquinone derivatives and mechanisms underlying apoptosis induction through ROS-dependent MAPK/Akt/STAT3 pathways in human lung cancer cells” (Bioorg Med Chem, 2019)
pIC50: −log10 of the molar value. Active and inactive are the calls of the source. The rule behind the calls is not given here.

Key:
[1] = test system: NCI-H23; assay: Cytotoxicity against human NCI-H23 cells assessed as reduction in cell viability after 24 hrs by MTT assay; type: functional, cell-based
How it was run: (§1)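 Log-phase cells seeded at 1 × 10⁴ per well. Lung cancer lines (A549, NCI-H23, NCI-H460) and normal lines (IMR-90, QSG-7701, HEK-293A) each exposed to 1, 3, 10, 30 and 100 μM for 24 h. MTT (5 mg/mL stock) added for 2 h at 37°C, formazan dissolved in DMSO, absorbance read at 490 nm. Three independent experiments, mean ± SD.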

[2] = test system: NCI-H460; assay: Cytotoxicity against human NCI-H460 cells assessed as reduction in cell viability after 24 hrs by MTT assay; type: functional, cell-based; how it was run: as §1
[3] = test system: A549; assay: Cytotoxicity against human A549 cells assessed as reduction in cell viability after 24 hrs by MTT assay; type: functional, cell-based; conditions: A549, 24 h; how it was run: as §1
[4] = test system: IMR-90; assay: Cytotoxicity against human IMR90 cells assessed as reduction in cell viability after 24 hrs by MTT assay; type: cell-based; conditions: imr-90, 24 h; how it was run: as §1
[5] = Cytotoxicity against HEK293A cells assessed as reduction in cell viability after 24 hrs by MTT assay; type: cell-based; conditions: human, hek293-a; how it was run: as §1
[6] = test system: A549; assay: Induction of apoptosis in human A549 cells assessed as late apoptotic cells at 3 uM after 3 hrs by Annexin V-FITC/propidium iodide staining-based flow cytometric analysis (reference value: 4.52%); type: functional
[7] = test system: A549; assay: Induction of apoptosis in human A549 cells assessed as early apoptotic cells at 3 uM after 12 hrs by Annexin V-FITC/propidium iodide staining-based flow cytometric analysis (reference value: 2.73%); type: functional
[8] = test system: A549; assay: Cell cycle arrest in human A549 cells assessed as accumulation of cells at G1 phase at 3 uM after 3 hrs by propidium iodide staining-based flow cytometric analysis (reference value: 57.65%); type: functional
[9] = test system: A549; assay: Cell cycle arrest in human A549 cells assessed as accumulation of cells at S phase at 3 uM after 3 hrs by propidium iodide staining-based flow cytometric analysis (reference value: 13.85%); type: functional
[10] = test system: A549; assay: Cell cycle arrest in human A549 cells assessed as accumulation of cells at G1 phase at 3 uM after 6 hrs by propidium iodide staining-based flow cytometric analysis (reference value: 57.65%); type: functional
[11] = test system: A549; assay: Cell cycle arrest in human A549 cells assessed as accumulation of cells at S phase at 3 uM after 6 hrs by propidium iodide staining-based flow cytometric analysis (reference value: 13.85%); type: functional
[12] = test system: A549; assay: Cell cycle arrest in human A549 cells assessed as accumulation of cells at G2 phase at 3 uM after 6 hrs by propidium iodide staining-based flow cytometric analysis (reference value: 24.02%); type: functional
[13] = test system: A549; assay: Cell cycle arrest in human A549 cells assessed as accumulation of cells at G1 phase at 3 uM after 24 hrs by propidium iodide staining-based flow cytometric analysis (reference value: 57.65%); type: functional
[14] = test system: A549; assay: Cell cycle arrest in human A549 cells assessed as accumulation of cells at G2 phase at 3 uM after 24 hrs by propidium iodide staining-based flow cytometric analysis (reference value: 24.02%); type: functional
[15] = test system: A549; assay: Cell cycle arrest in human A549 cells assessed as accumulation of cells at G1 phase at 3 uM by propidium iodide staining-based flow cytometric analysis; type: functional; conditions: TDE = time-dependent effect
[16] = target: RAC-alpha serine/threonine-protein kinase (Homo sapiens) (UniProt P31749); assay: Inhibition of AKT phosphorylation in human A549 cells at 3 uM by Western blot analysis; type: cell-based; conditions: TDE = time-dependent effect
How it was run: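 A549 cells exposed to 3 μM for 3, 6, 12 or 24 h. Lysate protein (30 μg) run on 12% SDS-PAGE and blotted to nitrocellulose. Membranes blocked in 5% skim milk, primary antibodies at 4°C overnight, then HRP anti-IgG secondary for 1 h at room temperature. β-actin was the internal control. Bands quantified by densitometry; three independent experiments, mean ± SD.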

[17] = test system: A549; assay: Cell cycle arrest in human A549 cells assessed as increase in p27 levels at 3 uM by Western blot analysis; type: functional, cell-based; conditions: TDE = time-dependent effect
How it was run: (§2)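 A549 cells exposed to 3 μM for 3, 6, 12 or 24 h; where NAC is used, 10 mM NAC is added 30 min before 24 h treatment. Lysate protein (30 μg) is run on 12% SDS-PAGE, blotted to nitrocellulose, blocked in 5% milk, primary antibody overnight at 4°C, then HRP anti-IgG. β-actin loading control; densitometry; three independent experiments, mean ± SD.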

[18] = target: T1, MAP kinase p38 (Homo sapiens) (UniProt O15264+Q15759+Q16539+P53778); assay: Activation of p38 phosphorylation in human A549 cells at 3 uM after 3 to 24 hrs by Western blot analysis; type: cell-based; how it was run: as §2
[19] = target: T1, MAP kinase p38 (Homo sapiens); assay: Modulation of p38 MAPK in human A549 cells assessed as reduction in STAT3 phosphorylation measured after 24 hrs in presence of p38 inhibitor SB203580 by Western blot analysis; type: cell-based
How it was run: (§3)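 A549 cells pre-incubated for 30 min with 12.1 μM kinase inhibitor: SB203580 (p38), SP600125 (JNK), FR180204 (ERK) or LY10249 (Akt). Compound treatment followed for 24 h. Lysates (30 μg protein) analysed by 12% SDS-PAGE and nitrocellulose immunoblot with HRP detection. Three independent experiments, mean ± SD.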

[20] = target: T1, MAP kinase p38 (Homo sapiens); assay: Modulation of p38 MAPK in human A549 cells assessed as increase in cleaved caspase-3 level measured after 24 hrs in presence of p38 inhibitor SB203580 by Western blot analysis; type: cell-based; how it was run: as §3
[21] = target: RAC-alpha serine/threonine-protein kinase (Homo sapiens) (UniProt P31749); assay: Modulation of AKT in human A549 cells assessed as decrease in CDK6 levels measured after 24 hrs in presence of Akt inhibitor-LY10249 by Western blot analysis; type: cell-based; how it was run: as §3
[22] = test system: A549; assay: Induction of ROS generation in human A549 cells assessed as intracellular ROS level at 3 uM after 3 hrs by DCFH-DA staining-based flow cytometric analysis (reference value: 51.8%); type: functional
How it was run: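 A549 cells loaded with DCFH-DA (10 μM per legend) for 30 min, then exposed to 3 μM at 37°C for 3, 6, 12 or 24 h. After two PBS washes, intracellular fluorescence is quantified by flow cytometry. Three independent experiments, mean ± SD.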

[23] = test system: A549; assay: Inhibition of ERK phosphorylation in human A549 cells at 3 uM after 24 hrs in presence of NAC by Western blot analysis; type: cell-based
How it was run: (§4)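 A549 cells pretreated with 10 mM NAC for 30 min, then exposed to compound for 24 h. Lysate protein (30 μg) resolved on 12% SDS-PAGE and transferred to nitrocellulose. Probed with primary antibodies overnight at 4°C, then HRP secondary. Band densities from three independent experiments, mean ± SD.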

[24] = test system: A549; assay: Inhibition of ERK in human A549 cells assessed as decrease in STAT3 phosphorylation at 3 uM after 24 hrs in presence of NAC by Western blot analysis; type: cell-based; how it was run: as §4
[25] = target: T1, MAP kinase p38 (Homo sapiens); assay: Activation of p38 phosphorylation in human A549 cells at 3 uM after 24 hrs in presence of NAC by Western blot analysis; type: cell-based; how it was run: as §2
[26] = target: c-Jun N-terminal kinase, JNK (Homo sapiens) (UniProt P45983+P53779+P45984); assay: Activation of JNK phosphorylation in human A549 cells at 3 uM after 24 hrs in presence of NAC by Western blot analysis; type: cell-based; how it was run: as §2

Chain of RAC-alpha serine/threonine-protein kinase (Homo sapiens) (P31749 whole entry): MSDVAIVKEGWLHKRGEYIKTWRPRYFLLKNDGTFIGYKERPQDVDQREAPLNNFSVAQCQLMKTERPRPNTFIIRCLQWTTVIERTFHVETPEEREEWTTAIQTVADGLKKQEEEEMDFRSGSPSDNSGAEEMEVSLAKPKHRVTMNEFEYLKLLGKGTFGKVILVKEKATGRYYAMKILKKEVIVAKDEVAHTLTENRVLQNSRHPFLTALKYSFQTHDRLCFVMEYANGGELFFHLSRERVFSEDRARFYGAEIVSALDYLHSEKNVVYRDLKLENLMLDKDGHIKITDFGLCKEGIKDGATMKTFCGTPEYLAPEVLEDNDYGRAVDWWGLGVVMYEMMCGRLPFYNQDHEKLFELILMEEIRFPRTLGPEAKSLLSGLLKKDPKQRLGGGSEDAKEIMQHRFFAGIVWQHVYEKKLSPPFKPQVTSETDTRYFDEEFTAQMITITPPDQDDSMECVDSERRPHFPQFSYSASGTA

| Compound | Activity [1] | Activity [2] | pIC50 [3] | Activity [4] | Activity [5] | Activity [6] [%] | Activity [7] [%] | Activity [8] [%] | Activity [9] [%] | Activity [10] [%] | Activity [11] [%] | Activity [12] [%] | Activity [13] [%] | Activity [14] [%] | Activity [15] | inhibition [16] | Activity [17] | Activity [18] | Activity [19] | Activity [20] | also measured |
| --- | --- | --- | --- | --- | --- | --- | --- | --- | --- | --- | --- | --- | --- | --- | --- | --- | --- | --- | --- | --- | --- |
| CCCS(=O)(=O)C12OC1C(=O)c1c(OC)ccc(OC)c1C2=O (configuration not stated) | Active | Active | 5.59 | Non-Toxic | Non-Toxic | 5.11 | 35.37 | 60.85 | 11.61 | 66.13 | 10.31 | 18.26 | 72.02 | 17.13 | Tde | Tde | Tde | Active | inactive | inactive | Activity [21]: Active; Activity [22]: 57.9%; inhibition [23]: inactive; inhibition [24]: inactive; Activity [25]: inactive; Activity [26]: inactive |
| CCCCCCCCCS(=O)(=O)C12OC1C(=O)c1c(OC)ccc(OC)c1C2=O (configuration not stated) | Active | Active | 5.12 | Non-Toxic | Non-Toxic | 5.43 | 16.92 | 61.21 | 9.45 | 65.95 | 8.44 | 22.02 | 71.38 | 19.84 | Tde | Tde | Tde | Active | inactive | inactive | Activity [21]: Active; Activity [22]: 52.52%; inhibition [23]: inactive; inhibition [24]: inactive; Activity [25]: inactive; Activity [26]: inactive |
